Data on five molecules can be found in ChEMBL document CHEMBL3244125, “In vivo inhibitors of Escherichia coli phenylalanyl-tRNA synthetase” (J Med Chem, 1979).

The subject of experiment [1] is Escherichia coli B. The experiment can be described thus: Inhibition of Phe-tRNA synthetase in rel+ Escherichia coli B assessed as growth inhibition at IC50 in presence of 2.5 mM L-Phe. The gist of the method: (§1)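 Reversal assay in E. coli B/r. Exponential culture (A600 ≈ 0.3) in basal salts glucose minimal medium was diluted into medium holding the specified amino acid plus inhibitor, at 37 °C. Controls had no inhibitor. Growth was read turbidimetrically at 600 nm after about three generations, as % inhibition relative to control.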

Experiment [2] is described as follows: Inhibition of Phe-tRNA synthetase in rel+ Escherichia coli B assessed as growth inhibition. Summed up:
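E. coli B/r in exponential growth (A600 ≈ 0.3) in basal salts medium (0.2% glucose, phosphate, MgSO4, (NH4)2SO4) was diluted into medium with a range of inhibitor levels. It was incubated at 37 °C for about three generations, until controls reached A600 0.4–0.45. Growth was read at 600 nm as % of control turbidity, and IC50 was taken from % inhibition versus concentration plots.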

The subject of experiment [3] is Escherichia coli B. The experiment can be described thus: Ratio of IC50 for inhibition of Phe-tRNA synthetase in rel+ Escherichia coli B assessed as growth inhibition to Ki for inhibition of rel+ Escherichia coli B Phe-tRNA synthetase using L-[3H]-phenylalanine as substrate.
The nature of experiment [4]: Inhibition of rel+ Escherichia coli B Phe-tRNA synthetase using L-[3H]-phenylalanine as substrate by scintillation counting analysis.
Experiment [5] deals with Escherichia coli B. Nature of the experiment: Inhibition of Phe-tRNA synthetase in rel+ Escherichia coli B assessed as formation of [32P]ppGpp at 23 uM at 37 degC measured every 1 min by scintillation counting analysis in absence of casamino acid supplement in tris-glucose minimal media. Summed up: (§2)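 Exponential cultures in Tris-glucose minimal medium were labeled with carrier-free [32P]phosphate at least 30 min before inhibitor. Four to five 25 µL aliquots were taken at about 1-min intervals into ice-cold 2 M formic acid and held 30 min at 0 °C. Extracts were run on PEI-cellulose TLC in 1.5 M KH2PO4 pH 3.4. ppGpp spots were located by autoradiography and counted. Initial rate was taken as the linear increase over time.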

In experiment [6] the test system is Escherichia coli B. Nature of the experiment: Inhibition of Phe-tRNA synthetase in rel+ Escherichia coli B assessed as tRNA-Phe level at 9.2 uM at 37 degC after 30 mins in absence of casamino acid supplement in tris-glucose minimal media (reference value: 60%).
Experiment [7] has as its system Escherichia coli B. The experiment can be described thus: Inhibition of Phe-tRNA synthetase in rel+ Escherichia coli B assessed as growth inhibition at IC50 in presence of Tyr. The gist of the method:
as §1

The nature of experiment [8]: Inhibition of Phe-tRNA synthetase in rel+ Escherichia coli B assessed as reduction of tRNA-Phe level after 30 mins.
The test system of experiment [9] is Escherichia coli B. Nature of the experiment: Inhibition of Phe-tRNA synthetase in rel+ Escherichia coli B assessed as growth inhibition at IC50 in presence of Pro. The gist of the method:
as §1

The subject of experiment [10] is Escherichia coli B. The experiment can be described thus: Inhibition of Val-tRNA synthetase in rel+ Escherichia coli B assessed as tRNA-val level at 230 uM at 37 degC after 30 mins in absence of casamino acid supplement in tris-glucose minimal media.
Experiment [11] deals with Escherichia coli B. The experiment can be described thus: Inhibition of Phe-tRNA synthetase in rel+ Escherichia coli B assessed as growth inhibition at 92 uM. Summed up:
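E. coli B/r in log phase at 37 °C, with inhibitor added at a set time. Cell density was followed turbidimetrically at 600 nm alongside ppGpp and RNA synthesis measurements.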

Experiment [12] deals with Escherichia coli. Nature of the experiment: Inhibition of Phe-tRNA synthetase in Escherichia coli NP29 assessed as formation of [32P]ppGpp at 230 uM at 30 degC measured every 1 min by scintillation counting analysis. The gist of the method: as §2
Experiment [13] deals with Isoleucine--tRNA ligase (Escherichia coli K-12) (UniProt P00956). The experiment can be described thus: Inhibition of Ile-tRNA synthetase in rel+ Escherichia coli B assessed as tRNA-Ile level at 230 uM at 37 degC after 30 mins in presence of casamino acid supplement in tris-glucose minimal media (reference value: 50%).
Experiment [14] has as its system Escherichia coli B. Nature of the experiment: Inhibition of Phe-tRNA synthetase in rel+ Escherichia coli B assessed as [3H]-RNA synthesis at 92 uM after 5 mins by scintillation counting analysis in presence of [5-3H]-Uracil. Summed up:
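E. coli B/r in exponential growth was labeled with [5-3H]uracil (75 Ci/mol). At intervals, 25 µL culture was put into 1 mL ice-cold trichloroacetic acid for 5 min at 0 °C. Samples were filtered on glass-fibre filters, washed with cold TCA then 95% ethanol, and counted by scintillation.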

For experiment [15], the system named is Escherichia coli B. Nature of the experiment: Inhibition of Phe-tRNA synthetase in rel+ Escherichia coli B assessed as growth inhibition at IC50 in presence of Val. Summed up:
as §1

The subject of experiment [16] is Escherichia coli B. The experiment can be described thus: Inhibition of Val-tRNA synthetase in rel+ Escherichia coli B assessed as tRNA-val level at 230 uM at 37 degC after 30 mins in presence of casamino acid supplement in tris-glucose minimal media (reference value: 100%).
In experiment [17] the test system is Escherichia coli B. Nature of the experiment: Inhibition of Phe-tRNA synthetase in rel+ Escherichia coli B assessed as formation of [32P]ppGpp at 92 uM measured every 1 min by scintillation counting analysis. Summed up:
as §2

Experiment [18] deals with Escherichia coli B. Nature of the experiment: Inhibition of Phe-tRNA synthetase in rel+ Escherichia coli B assessed as growth inhibition at IC50 in presence of Ser. The gist of the method:
as §1

In experiment [19] the test system is Escherichia coli B. The experiment can be described thus: Inhibition of Phe-tRNA synthetase in rel+ Escherichia coli B assessed as formation of [32P]ppGpp at 4.6 uM at 37 degC measured every 1 min by scintillation counting analysis in absence of casamino acid supplement in tris-glucose minimal media. Summed up: as §2
The subject of experiment [20] is Escherichia coli B. The experiment can be described thus: Inhibition of Phe-tRNA synthetase in rel+ Escherichia coli B assessed as half maximal rate of [32P]ppGpp formation at 70 uM measured every 1 min by scintillation counting analysis. The gist of the method:
as §2

Experiment [21] deals with Isoleucine--tRNA ligase (Escherichia coli K-12) (UniProt P00956). Nature of the experiment: Inhibition of Ile-tRNA synthetase in rel+ Escherichia coli B assessed as tRNA-Ile level at 4.6 uM at 37 degC after 30 mins in absence of casamino acid supplement in tris-glucose minimal media (reference value: 40%).
For experiment [22] the target is unchanged. The experiment can be described thus: Inhibition of Ile-tRNA synthetase in rel+ Escherichia coli B assessed as tRNA-Ile level at 230 uM at 37 degC after 30 mins in absence of casamino acid supplement in tris-glucose minimal media (reference value: 40%).
For experiment [23], the system named is Escherichia coli B. The experiment can be described thus: Inhibition of Phe-tRNA synthetase in rel+ Escherichia coli B assessed as formation of [32P]ppGpp at 230 uM at 37 degC measured every 1 min by scintillation counting analysis in absence of casamino acid supplement in tris-glucose minimal media. The gist of the method:
as §2

The test system of experiment [24] is Escherichia coli B. Nature of the experiment: Inhibition of rel+ Phe-tRNA synthetase in Escherichia coli B assessed as tRNA-Phe level at 4.6 uM at 37 degC after 30 mins in absence of casamino acid supplement in tris-glucose minimal media (reference value: 60%).
Experiment [25] relates to Escherichia coli B. The experiment can be described thus: Inhibition of Phe-tRNA synthetase in rel+ Escherichia coli B assessed as growth inhibition at IC50 in presence of Ile. The gist of the method:
as §1

Experiment [26] deals with Escherichia coli B. The experiment can be described thus: Inhibition of Phe-tRNA synthetase in rel+ Escherichia coli B assessed as tRNA-Phe level at 230 uM at 37 degC after 30 mins in presence of casamino acid supplement in tris-glucose minimal media (reference value: 90%).
The target in experiment [27] is Isoleucine--tRNA ligase (Escherichia coli K-12) (UniProt P00956). Nature of the experiment: Inhibition of Ile-tRNA synthetase in rel+ Escherichia coli B assessed as tRNA-Ile level at 9.2 uM at 37 degC after 30 mins in absence of casamino acid supplement in tris-glucose minimal media (reference value: 40%).
In experiment [28] the test system is Escherichia coli B. Nature of the experiment: Inhibition of Phe-tRNA synthetase in rel+ Escherichia coli B assessed as formation of [32P]ppGpp at 230 uM at 37 degC measured every 1 min by scintillation counting analysis in presence of casamino acid supplement in tris-glucose minimal media. Summed up: as §2
The subject of experiment [29] is Escherichia coli B. The experiment can be described thus: Inhibition of Phe-tRNA synthetase in rel+ Escherichia coli B assessed as tRNA-Phe level at 23 uM at 37 degC after 30 mins in absence of casamino acid supplement in tris-glucose minimal media (reference value: 60%).
The subject of experiment [30] is Escherichia coli B. Nature of the experiment: Inhibition of Phe-tRNA synthetase in rel+ Escherichia coli B assessed as tRNA-Phe level at 230 uM at 37 degC after 30 mins in absence of casamino acid supplement in tris-glucose minimal media (reference value: 60%).
For experiment [31], the target named is Isoleucine--tRNA ligase (Escherichia coli K-12) (UniProt P00956). Nature of the experiment: Inhibition of Ile-tRNA synthetase in Escherichia coli NP29 assessed as tRNA-Ile level at 230 uM at 30 degC after 30 mins (reference value: 40%). Summed up: (§3)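 Temperature-sensitive Val-tRNA synthetase strain NP29, grown at 30 °C in Tris-glucose minimal medium with 0.2% casamino acids. Inhibitor was added during log growth and the control was kept at 30 °C. After 30 min, cells were quenched with ice and NaN3 and disrupted. Aminoacyl-tRNA was measured by periodate oxidation (1 mM) or Tris-HCl pH 8.0 stripping, with purified synthetases.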

In experiment [32] the test system is Escherichia coli. Nature of the experiment: Inhibition of Val-tRNA synthetase in Escherichia coli NP29 assessed as tRNA-val level at 230 uM at 30 degC after 30 mins (reference value: 30%). Summed up: as §3
Experiment [33] addresses Isoleucine--tRNA ligase (Escherichia coli K-12) (UniProt P00956). The experiment can be described thus: Inhibition of Ile-tRNA synthetase in rel+ Escherichia coli B assessed as tRNA-Ile level at 23 uM at 37 degC after 30 mins in absence of casamino acid supplement in tris-glucose minimal media (reference value: 40%).
In experiment [34] the test system is Escherichia coli B. Nature of the experiment: Inhibition of Phe-tRNA synthetase in rel+ Escherichia coli B assessed as formation of [32P]ppGpp at 9.2 uM at 37 degC measured every 1 min by scintillation counting analysis in absence of casamino acid supplement in tris-glucose minimal media. The gist of the method: as §2
For experiment [35], the system named is Escherichia coli. Nature of the experiment: Inhibition of Phe-tRNA synthetase in Escherichia coli NP29 assessed as tRNA-Phe level at 230 uM at 30 degC after 30 mins (reference value: 70%). The gist of the method: as §3

As a reminder, the inhibition is the change of the read-out against control, counted positive when it falls. Broadly, the IC50 is the point on the concentration scale where inhibition reaches its midpoint. What is called Ki is a measure of affinity in units of concentration, obtained from inhibition or displacement.

The source made the active and inactive calls. The rule behind the calls is not given here.

Chain of Isoleucine--tRNA ligase (Escherichia coli K-12) (P00956 whole entry): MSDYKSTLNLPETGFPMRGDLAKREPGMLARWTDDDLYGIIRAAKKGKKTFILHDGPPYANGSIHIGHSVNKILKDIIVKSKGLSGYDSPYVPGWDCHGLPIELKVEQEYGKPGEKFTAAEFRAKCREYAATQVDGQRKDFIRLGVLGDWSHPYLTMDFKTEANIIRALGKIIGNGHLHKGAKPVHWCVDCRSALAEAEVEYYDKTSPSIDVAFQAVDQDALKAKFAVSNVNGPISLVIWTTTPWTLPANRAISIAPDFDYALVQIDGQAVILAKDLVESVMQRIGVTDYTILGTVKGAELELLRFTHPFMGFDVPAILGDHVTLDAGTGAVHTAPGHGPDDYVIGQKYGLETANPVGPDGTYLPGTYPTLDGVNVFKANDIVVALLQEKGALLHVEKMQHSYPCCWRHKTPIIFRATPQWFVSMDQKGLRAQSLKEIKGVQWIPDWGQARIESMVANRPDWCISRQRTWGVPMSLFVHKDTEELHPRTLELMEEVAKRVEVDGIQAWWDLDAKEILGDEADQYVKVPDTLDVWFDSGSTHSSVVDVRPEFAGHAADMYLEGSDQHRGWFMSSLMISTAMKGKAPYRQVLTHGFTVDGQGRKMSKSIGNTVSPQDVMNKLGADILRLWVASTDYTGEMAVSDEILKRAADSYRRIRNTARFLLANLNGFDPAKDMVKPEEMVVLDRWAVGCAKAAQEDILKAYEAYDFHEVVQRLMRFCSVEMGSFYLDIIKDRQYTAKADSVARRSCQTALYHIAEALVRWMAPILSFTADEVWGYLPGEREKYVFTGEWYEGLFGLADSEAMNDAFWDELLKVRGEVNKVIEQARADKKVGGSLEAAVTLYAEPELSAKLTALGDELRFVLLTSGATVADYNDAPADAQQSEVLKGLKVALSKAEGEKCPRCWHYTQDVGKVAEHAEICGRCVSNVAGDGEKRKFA

Regarding `C[C@@H](Cc1ccccc1)NCc1ccccc1`, the inhibition entry in [1] is “inactive”. Also, in experiment [2], the IC50 was determined as 590 µM. Further, the Ratio in experiment [3] stood at 105. This molecule came in with a Ki in experiment [4] of 5.6 µM.

Consider `c1ccc(CCNCc2ccccc2)cc1`, for which, in experiment [1], the inhibition entry is “inactive”. The IC50 in experiment [2] is 77 µM. Moreover, the Ratio in experiment [3] was 115. Further, in [4], affinity was put at a Ki of 0.67 µM.

For `NCCc1ccccc1` [PHENETHYLAMINE], in experiment [2], the concentration for half-maximal inhibition (IC50) was found to be 10900 µM. Moreover, the Ratio in experiment [3] was 117. The same molecule showed a Ki in [4] of 93 µM.

With `C[C@H](Cc1ccccc1)NCc1ccccc1` [N-BENZYLAMPHETAMINE], the inhibition entry in [5], in experiment [7], in experiment [9], in [11], in experiment [12] and in experiment [14] was “Active” throughout. Besides, the inhibition entry in [15], in [17], in experiment [18], in experiment [19], in [20] and in [23] was “Active” in each case. For the same molecule, the inhibition result in [25], in experiment [28] and in experiment [34] was “Active” in each case. Also, the inhibition stood at 35% in experiment [6]; 100% in experiment [10]; 55% in [13]; 100% in experiment [16]; 40% in [21]; 45% in experiment [22]. Besides, the inhibition in experiment [24] stood at 45%; in [26] it was 15%; in experiment [27], 40%; in experiment [29] it was 20%; in [30], 10%; in experiment [31], 45%. In addition, the inhibition was determined as 95% in experiment [32], 45% in [33] and 5% in [35]. For the same molecule, the IC50 turned out to be 13 µM in [8] and 15 µM in experiment [2]. For the same molecule, in experiment [1], the inhibition entry is “inactive”. Also, the Ratio in [3] was 107. In experiment [4], this molecule showed a Ki of 0.14 µM.

Consider `OC[C@@H](Cc1ccccc1)NCc1ccccc1`, for which, in [1], the inhibition entry is “inactive”. For the same molecule, the IC50 in experiment [2] is 82 µM. Further, the Ratio in experiment [3] amounted to 106. For the same molecule, in [4], the affinity corresponds to a Ki of 0.77 µM.
